# Results of several laboratories.
# pIC50: −log10 of the molar value.
# Cell line: A549
# Observed: cell growth or viability
Compound,technique,time,measurement,value
CC#CCn1cnc2ccc(-c3ccc(NC(=O)CCCC)nc3)cc2c1=O,CCK-8,72 h,pIC50,< 5.00
Fc1ccccc1Nc1nc(-c2ccncc2)nc2c1CNCC2,MTT,,pIC50,< 4.00
O=C(Nc1ccc(F)cc1)Nc1nc2cc(-c3ccc4ncn(CC5CC5)c(=O)c4c3)ccc2s1,MTT,72 h,pIC50,5.61
O=C(C=Cc1cccs1)c1ccc(OCCCOc2ccc(C(=O)C=Cc3cccs3)cc2)cc1,MTT,48 h,pIC50,3.94
OC1CCN(c2ccc(/C=N/NC(=S)Nc3ccc(F)cc3)cc2)CC1,MTT,24 h,pIC50,5.55
CCCCn1cnc2ccc(-c3ccc(NC(C)=O)nc3)cc2c1=O,CCK-8,72 h,pIC50,< 5.00
CCCCNC(=O)Nc1nc2cc(-c3ccc4ncn(Cc5ccccc5)c(=O)c4c3)ccc2s1,MTT,72 h,pIC50,5.20
C/C(=N\C(=O)/N=C(\C)c1c(O)c2ccccc2oc1=O)c1c(O)c2ccccc2oc1=O,MTT,48 h,pIC50,4.71
OC1CCN(c2ccc(/C=N/NC(=S)NCc3ccc(Cl)cc3)cc2)CC1,MTT,24 h,pIC50,5.84
CC(C)CCn1cnc2ccc(-c3ccc4sc(NC(=O)Nc5ccc(F)cc5)nc4c3)cc2c1=O,MTT,72 h,pIC50,5.62
O=C(NO)Nc1nc2c(Cl)cc(Cl)cc2c(=O)n1-c1ccccc1,MTT,48 h,pIC50,4.35
O=C(Nc1nc2cc(-c3ccc4ncn(Cc5ccccc5)c(=O)c4c3)ccc2s1)NC1CCCCC1,MTT,72 h,pIC50,4.91
S=C(N/N=C/c1cccc2cc3ccccc3nc12)Nc1ccccc1,MTT,48 h,pIC50,< 4.30
CCc1oc2cc(S(=O)(=O)Nc3ccc(S(=O)(=O)Nc4nccs4)cc3)ccc2c1C(=O)c1cc(Br)c(O)c(Br)c1,MTT,96 h,pIC50,3.65
COc1cccc(NC(=O)Cn2cc(COc3ncnc4[nH]cnc34)nn2)c1,MTT,,pIC50,4.52
CCCCn1cnc2ccc(-c3ccc(NC(=O)NCC)nc3)cc2c1=O,CCK-8,72 h,pIC50,< 5.00
COc1cccc2c1C(=O)c1c(O)c3c(c(O)c1C2=O)C[C@@](O)(C(=O)CO)C[C@@H]3O[C@H]1C[C@H](N)[C@H](O)[C@H](C)O1,MTT,48 h,pIC50,5.23
CCCCn1cnc2ccc(-c3ccc(NC(=O)Nc4ccc(Cl)cc4)nc3)cc2c1=O,CCK-8,72 h,pIC50,< 5.00
O=C(Nc1ccc(F)cc1)Nc1nc2cc(-c3ccc4ncn(CCN5CCOCC5)c(=O)c4c3)ccc2s1,MTT,72 h,pIC50,5.60
CN(C)C(=O)Nc1nc2c(Cl)cc(Cl)cc2c(=O)n1-c1ccccc1,MTT,48 h,pIC50,< 3.70
C/C(=N\C(=S)/N=C(\C)c1c(O)c2ccccc2oc1=O)c1c(O)c2ccccc2oc1=O,MTT,48 h,pIC50,5.18
CN1CCc2c(c3ccccc3n2Cc2ccc(C(=O)NO)cc2)C1,CCK-8,48 h,pIC50,4.56
CC(=NNC(=O)c1cc(-c2ccccc2)n(-c2ccc(S(N)(=O)=O)cc2)n1)c1ccc(C)cc1,fluorescence,48 h,pIC50,4.95
O=C(O)c1ccc(NCc2cc(Br)ccc2O)cc1,resazurin,72 h,pIC50,< 4.00
COc1cccc(NC(=O)Nc2nc3cc(-c4ccc5ncn(CC(=O)N6CCOCC6)c(=O)c5c4)ccc3s2)c1,MTT,72 h,pIC50,< 4.70
O=C(Nc1ccc(-c2ccc3ncn(Cc4ccccc4)c(=O)c3c2)cn1)c1ccco1,CCK-8,72 h,pIC50,< 5.00
NS(=O)(=O)c1ccc(-n2nc(C(=O)NN3C(=O)c4ccccc4C3=O)cc2-c2ccccc2)cc1,fluorescence,48 h,pIC50,4.47
COc1cccc(CNc2ccc(C(=O)O)cc2)c1OC,resazurin,72 h,pIC50,< 4.00
O=[N+]([O-])c1ccc(NC(=S)N/N=C/c2cccc3cc4ccccc4nc23)cc1,MTT,48 h,pIC50,< 4.30
COc1cccc2c1C(=O)c1c(O)c3c(c(O)c1C2=O)C[C@@](O)(C(=O)CO)C[C@@H]3O[C@H]1C[C@H](N)[C@H](O)[C@H](C)O1,,96 h,pIC50,6.63
CC(C)[C@@H]1NC(=O)[C@@H](CCCNC(=N)N)NC(=O)[C@H](C)NC(=O)[C@@H](CCCN)NC(=O)[C@H](Cc2ccccc2)NC(=O)[C@@H](Cc2ccccc2)NC1=O,ATP luminescence,72 h,pIC50,< 4.00
CNC(=O)c1cc(Oc2ccc(NC(=O)Nc3ccc(Cl)c(C(F)(F)F)c3)cc2)ccn1,MTT,48 h,pIC50,4.91
C[C@@H]1C[C@H]2[C@@H]3CCC4=CC(=O)C=C[C@]4(C)[C@@]3(F)[C@@H](O)C[C@]2(C)[C@@]1(O)C(=O)CO,MTT,48 h,pIC50,3.46
NNc1nc2c(Cl)cc(Cl)cc2c(=O)n1-c1ccc(Cl)cc1,MTT,48 h,pIC50,4.59
CN(C)c1ccc(CNc2ccc(C(=O)O)cc2)cc1,resazurin,72 h,pIC50,< 4.00
COc1cccc2c1C(=O)c1c(O)c3c(c(O)c1C2=O)C[C@@](O)(C(=O)CO)C[C@@H]3O[C@H]1C[C@H](N)[C@H](O)[C@H](C)O1,MTT,,pIC50,6.51
CC(=O)O[C@@]12CO[C@@H]1C[C@H](O)[C@@]1(C)C(=O)[C@H](O)C3=C(C)[C@@H](OC(=O)[C@H](O)[C@@H](NC(=O)OC(C)(C)C)c4ccccc4)C[C@@](O)([C@@H](OC(=O)c4ccccc4)[C@H]21)C3(C)C,MTT,24 h,IC50,> 60 µg/mL
COc1cccc(NC(=O)Nc2nc3cc(-c4ccc5ncn(CCN6CCOCC6)c(=O)c5c4)ccc3s2)c1,MTT,72 h,pIC50,5.94
OC1CCN(c2ccc(/C=N/NC(=S)NCc3ccccc3)cc2)CC1,MTT,24 h,pIC50,5.37
CC(C)[C@@H]1NC(=O)[C@@H](CCCNC(=N)N)NC(=O)[C@H]([C@@H](C)O)NC(=O)[C@@H](CN)NC(=O)[C@H](Cc2ccccc2)NC(=O)[C@@H](Cc2ccccc2)NC1=O,ATP luminescence,,pIC50,4.10
O=C(Nc1cccc(C(F)(F)F)c1)Nc1nc2cc(-c3ccc4ncn(CCN5CCOCC5)c(=O)c4c3)ccc2s1,MTT,72 h,pIC50,5.83
CCCn1cnc2ccc(-c3ccc(NC(=O)CC4CCC4)nc3)cc2c1=O,CCK-8,72 h,pIC50,< 5.00
C(=N\Nc1cc(N/N=C/c2cccc3cccnc23)nc(-c2ccccc2)n1)/c1cccc2cccnc12,MTT,48 h,pIC50,4.90
[NH2][Pt]([NH2])([Cl])[Cl],MTT,48 h,pIC50,4.57
COc1ccccc1CNc1ccc(C(=O)O)cc1,resazurin,72 h,pIC50,< 4.00
Fc1ccc(NC(=S)N/N=C/c2cccc3cc4ccccc4nc23)cc1,MTT,48 h,pIC50,< 4.30
CNCc1cc(OC)cc2c1CN(c1cccc(-c3nncn3C(C)CC(F)(F)F)n1)C2=O (stereo not drawn),CCK-8,,pIC50,< 5.00
COc1cccc(CNc2ccc(C(=O)O)cc2)c1,resazurin,72 h,pIC50,< 4.00
CCCCn1cnc2ccc(-c3ccc(NC(=O)NC(C)(C)C)nc3)cc2c1=O,CCK-8,72 h,pIC50,< 5.00
Cc1ccc(NNc2nc3ccc(Br)cc3c(=O)n2-c2ccccc2)cc1,MTT,48 h,pIC50,4.76
Cc1cc(NS(=O)(=O)c2ccc(NC(=O)/C(C#N)=C/c3ccc(N4CCCC4)cc3)cc2)no1,MTT,48 h,pIC50,3.75
